How the values were obtained:
Format in all cases: in vivo, Mus musculus
[1] = system: hypothalamus and hindbrain; conditions: 2-DG 250 mg/kg i.p. after 5 h food deprivation; Fig 3B
How it was run: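 Mice food-deprived 5 h, then given 2-DG (250 mg/kg i.p.). […] Brains were dissected, dehydrated through a tetrahydrofuran series, cleared in dibenzylether and imaged by whole-brain light-sheet microscopy. Signal was autofluorescence-unmixed, and the volume of signal dispersion was quantified. Blood glucose was tracked; mean ± SEM.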

[2] = system: arcuate nucleus of control and Tanycyte^ΔVegfa mice; conditions: 2-DG 250 mg/kg with Ex-4_Cy3 120 nmol/kg; data not shown
[3] = system: hypothalamus (ME/ARC) and other CVOs; conditions: 120 nmol/kg i.p., 15 min before sacrifice; 2D planes from LSFM; Fig 2A
Glycemic change = conditions: single i.p. insulin injection, mean ± SEM
[4] = system: control and Tanycyte^ΔVegfa mice; assay: Metabolic efficiency; conditions: chow, daily i.p. insulin 20 nmol/kg, Fig 5F,G

With `O=CC[C@@H](O)[C@H](O)[C@H](O)CO` [2-DG, 2-deoxyglucose] the “blood glucose (counter-regulatory response)” value [1] was “increased”.
In the case of “Ex-4_Cy3: fluorescent Exendin-4 labeled with Cy3, Novo Nordisk”, the “total fluorescence intensity, control vs Tanycyte ΔVegfa” value [2] is reported as “comparable between groups”.
With “Ex-4_VT^750: fluorescent labeled Exendin4 (VT750), Novo Nordisk” the “brain regions with Ex-4_VT750 signal after systemic administration” value [3] was “detected in the ME/ARC, OLVT, AP, SFO, and choroid plexus”.
In the case of “insulin: Insulin (Novorupid, Flex pen, 8-9670-79-202-2), Novo Nordisk”, the “glycemic change (vehicle/insulin), Tanycyte ΔVegfa” value (Glycemic change; Tanycyte^ΔVegfa mice) is reported as 52% ± 2.08%, the “glycemic change (vehicle/insulin), controls” value (Glycemic change; control mice) is reported as 62% ± 5.7% and the “change in fat oxidation in response to insulin, Tanycyte ΔVegfa mice” value [4] is reported as “comparable with vehicle”.
